This note sets out measurements from ChEMBL document CHEMBL3352630, “Sequestered fulvinol-related polyacetylenes in Peltodoris atromaculata” (J Nat Prod, 2014).

The subject of test [1] is A549. Put plainly: Growth inhibition of human A549 cells after 72 hrs by MTT assay. In kind it is functional, cell-based. The settings on record: A549, 72 h. The essentials:
(§1)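 Human cancer cells (carcinoma: A549, MCF-7, PC-3; glioma: Hs683, U373; melanoma: SK-MEL-28) were cultured with the test compound for 72 h. Growth was read by MTT colorimetric assay, and the IC50 for in vitro growth inhibition is given in μM. Etoposide was run alongside as the reference agent.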

The test system of test [2] is MCF7. Put plainly: Growth inhibition of human MCF7 cells after 72 hrs by MTT assay. The settings on record: MCF7, 72 h. The test is classed as functional, cell-based. The essentials:
as §1

A short description of test [3]: Growth inhibition of human PC3 cells after 72 hrs by MTT assay. In kind it is functional, cell-based. The settings on record: PC-3, 72 h. An outline of the steps:
as §1
A general note: Formazan colour is commonly taken as a measure of viable cells.

Test [4] in a line: Growth inhibition of human Hs683 cells after 72 hrs by MTT assay. In kind it is functional, cell-based. The settings on record: Hs 683, 72 h. An outline of the steps:
as §1

Test [5] in a line: Growth inhibition of human U373 cells after 72 hrs by MTT assay. In kind it is functional, cell-based, U-373MG ATCC. The settings on record: U373 MG. An outline of the steps: as §1
In test [6] the test system is SK-MEL-28. The test is described as follows: Growth inhibition of human SK-MEL-28 cells after 72 hrs by MTT assay. The test is classed as functional, cell-based. The settings on record: SK-MEL-28, 72 h. The essentials: as §1

Regarding `C#C[C@@H](O)/C=C/CCCCCCCCCCCCC/C=C\CCCC/C=C\CCCC/C=C\C/C=C\CCCCCC(O)/C=C/[C@H](O)C#C` (some centres undefined), the IC50 – broadly, the midpoint of a concentration-inhibition curve – was 31 µM in test [1]; 15 µM in test [2]; 32 µM in test [3]; 23 µM in test [4]; 15 µM in test [5]; 3 µM in test [6].

As for `COc1cc([C@@H]2c3cc4c(cc3[C@@H](O[C@@H]3O[C@@H]5CO[C@@H](C)O[C@H]5[C@H](O)[C@H]3O)[C@H]3COC(=O)[C@H]23)OCO4)cc(OC)c1O` [ETOPOSIDE], the half-maximal inhibitory concentration (IC50) is 0.1 µM in test [1]; 17 µM in test [2]; 2 µM in test [3]; 1 µM in test [4]; 7 µM in test [5]; 1 µM in test [6].

On to `C#C[C@@H](O)/C=C/CCCCCCCCC/C=C\CCCC/C=C\CCCC/C=C\CCCCCCCCCCCCC/C=C/[C@H](O)C#C`, for which the IC50 in test [1] worked out at 28 µM; in test [2] it was 23 µM; in test [3], 18 µM; in test [4], 36 µM; in test [5] it was 19 µM; in test [6], 11 µM.

Consider `C#CC(=O)/C=C/CCCCCCCCC/C=C\CCCC/C=C\CCCC/C=C\CCCCCCCCCCCCC/C=C/C(=O)C#C`, for which the IC50 in test [1] was 37 µM; in test [2], 82 µM; in test [3] it was 86 µM; in test [4], more than 100 µM; in test [5], more than 100 µM; in test [6] it was more than 100 µM.
